Assay outcomes as filed in PubChem BioAssay.
Most compounds without a hit are left out; they make up all but 1.8% or so of the library.
Scp-1 inhibitor: blocks human Scp-1 phosphatase activity; Recombinant Scp1, phosphopeptide, malachite green phosphate absorbance; hit rate 0.88% among 340,000; Q9GZU7; inhibition, % at 20 µM;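 active = inhibition above about 50% at 20 µM, limit read from the data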
Target sequence (Q9GZU7 76-261 limits assumed): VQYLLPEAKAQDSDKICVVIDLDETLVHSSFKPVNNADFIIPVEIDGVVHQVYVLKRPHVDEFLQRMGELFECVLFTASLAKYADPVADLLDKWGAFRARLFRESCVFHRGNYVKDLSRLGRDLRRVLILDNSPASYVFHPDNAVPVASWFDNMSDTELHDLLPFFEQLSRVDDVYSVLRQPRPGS
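Test system: SCP-1 catalytic domain; Buffer or medium: Acidic Tris acetate buffer with magnesium and detergent; Also added: Phosphorylated 17-residue peptide substrate; Compound: single 20 µM dose, 1% DMSO; Schedule: enzyme reaction 45 min at room temperature, colour 5 min, stabilisation 30 min; Signal: Phosphate-binding colour reagent, absorbance read at 630 nm.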
LMPTP block: LMPTP (human) inhibition; P24666; recombinant LMPTP-A, OMFP fluorogenic substrate, fluorescence intensity; AID 651560; inhibition, % at 20 µM; hit rate 0.22% among 360,000;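 active = compounds that cut the enzyme signal by at least half of the control window in the single-dose screen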
Target sequence (P24666 whole entry, looked up): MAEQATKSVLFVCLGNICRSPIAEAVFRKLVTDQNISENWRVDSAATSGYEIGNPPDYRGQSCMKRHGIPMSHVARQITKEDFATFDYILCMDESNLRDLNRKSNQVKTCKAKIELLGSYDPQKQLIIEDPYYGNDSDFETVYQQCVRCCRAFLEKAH
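Material: LMPTP-A; amount: 0.625 nM enzyme; doses: single 20 µM dose; times: reaction 50 min, room temperature, dark; technique: fluorescence intensity of OMFP turnover product; benchmarks: no-enzyme and uninhibited controls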
SUMO1 PPI mod: alters human SUMO1 binding to SIM partners | P63165 | SUMO1 binding to a labelled peptide, TR-FRET, 1 h | inhibition, % at 20 µM | hit rate 0.33% among 360,000; in the data active = inhibition above about 37%
Target sequence (P63165 whole entry, looked up): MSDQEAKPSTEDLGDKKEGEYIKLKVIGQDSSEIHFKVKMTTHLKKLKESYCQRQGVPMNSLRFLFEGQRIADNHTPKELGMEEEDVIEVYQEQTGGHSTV
HKDC1 inh: HKDC1 (human) hexokinase inhibition; inhibition, % at 20 µM; recombinant HKDC1, G6PDH/diaphorase resazurin coupled fluorescence; Q2TB90; hit rate 0.16% among 340,000;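 active = inhibition above about 35% when tested at 20 µM, limit read from the data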
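Test system: recombinant HKDC1 (HK5) hexokinase enzyme, produced in-house / Doses: 20 µM test compound, 1% DMSO / Timing: 90 min, room temperature / Detection: G6PDH/diaphorase-coupled fluorescence, 1 mM NADP, 100 µM resazurin, 525/613 nm / Control set: DMSO wells with and without enzyme mix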
DNMT1 block: blocks human DNA methyltransferase DNMT1. DNMT1 molecular beacon, Hinp1I cleavage, fluorescence. hit rate 0.83% among 360,000. inhibition (reported as % activation of signal), % at 10 µM; in the data active = inhibition above about 50%
STEP inh: STEP (human) phosphatase inhibition; inhibition, % at 20 µM; AID 588621; recombinant STEP, OMFP fluorogenic substrate, fluorescence; P54829; hit rate 0.25% among 360,000;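 active = inhibition at 20 µM, scaled per plate between control wells, above about 37%, limit read from the data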
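System: STEP phosphatase, cell-free reaction; Buffer or medium: Bis-Tris pH 6.0 buffer with DTT, detergent; Incubation: 20 min at room temperature, dark; Measured by: fluorescence, 480/540 nm.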
Each line names hits and unclear results; the compound was inactive in the other large screens.

COc1ccc(Cc2nnc(NC(=O)Cc3cccs3)s2)cc1OC	Scp-1 inhibitor 69.9, DNMT1 block 75.3
Cc1ccc(S(=O)(=O)Nc2ccc(-c3ccc4nncn4n3)cc2)cc1	none
Cc1ccc(C)c(NC(=O)CSc2n[nH]c(-c3ccccn3)n2)c1	none
COc1ccc(-c2nnc(SCC(=O)NC3CCCCC3)n2N)cc1	none
O=C(CN1C(=O)NC2(CCCC2)C1=O)OCCOc1ccc(Cl)cc1Cl	none
Cc1ccc(OCc2nnc(SCC(N)=O)n2N)cc1	SUMO1 PPI mod 44
O=C1CCN2C=Nc3cccc4ccc1c2c34	DNMT1 block 75.6
COc1cc(/C=C2\C(C)=C(C#N)c3nc(N)c(C#N)c(C)c32)ccc1OCC(=O)O	SUMO1 PPI mod 45
CCN1C(=O)c2cccc3c(N)ccc(c23)C1=O	DNMT1 block 124
COc1cccc(C2C(C(C)=O)=C(C)Nc3ncnn32)c1 (centres undefined)	SUMO1 PPI mod 38
Cn1nc(-c2ccccn2)nc2c(=O)n(C)c(=O)nc1-2	LMPTP block 67.7, DNMT1 block 98.0, STEP inh 67.4
Cc1c(Cl)cccc1NS(=O)(=O)c1ccc2c(c1)C1C=CCC1C(c1ccc(C(=O)O)cc1)N2 (centres undefined)	SUMO1 PPI mod 50, DNMT1 block 87
CCN(C)C1CN(Cc2cn(Cc3ccc(C(F)(F)F)cc3)nn2)S(=O)(=O)C1 (centres undefined)	none (no result: Scp-1 inhibitor, HKDC1 inh, DNMT1 block, STEP inh)
O=c1c2ccccc2sn1-c1ccc(S(=O)(=O)N2CCCC2)cc1	none
Cc1cc(-c2csc(NC(=O)c3ccc(=O)[nH]c3)n2)c(C)n1Cc1ccco1	LMPTP block 62.7, SUMO1 PPI mod 78.1, DNMT1 block 74.3
O=C(/C=C/c1ccco1)NC(=S)Nc1cccc(C(=O)O)c1	Scp-1 inhibitor 64
O=c1c2cc(C(F)(F)F)ccc2sn1-c1ccccc1	none (no result: Scp-1 inhibitor, HKDC1 inh)
Oc1cccc(/C=N/Nc2nn3cnnc3c3ccccc23)c1	SUMO1 PPI mod 84.0
COc1ccc(-c2cc3ccccc3oc2=O)cc1NC(=O)c1ccc([N+](=O)[O-])o1	none
CCOC(=O)c1c(C)nc2sc3c(=O)[nH]cnc3c2c1-c1ccc(OC)cc1	none
Nc1sccc1C(=O)NCCN1CCOCC1	none (no result: Scp-1 inhibitor, HKDC1 inh, DNMT1 block, STEP inh)
N#CCCN(Cc1ccccc1)C(C(=O)NC1CCCCC1)c1ccnc2ccccc12 (centres undefined)	none (no result: Scp-1 inhibitor, HKDC1 inh)
COc1cc(OC)cc(C2=Cc3ccccc3C(CC(=O)c3ccco3)N2c2ccc(-c3cccnc3)cc2)c1 (centres undefined)	none (no result: Scp-1 inhibitor, HKDC1 inh, DNMT1 block, STEP inh)
Cc1ccc(S(=O)(=O)N(CC(=O)c2ccc(Cl)cc2)C(=O)N2CCN(C)CC2)cc1	none
O=c1oc2c(CN3CCCCC3)c(O)ccc2cc1-c1nc2ccccc2[nH]1	none
COCCN1C2=C(C(=O)CC(C)(C)C2)C(c2ccc(OC)c(OC)c2)C2=C1CC(C)(C)CC2=O	none
CC1(C)CC(=O)C=C(c2ccc(F)nc2)C1	none
O=C(Nc1nc2ccccc2s1)c1ccccc1	none
O=C(NNC(=O)c1cc2cc(Br)ccc2oc1=O)c1ccc(O)cc1O	Scp-1 inhibitor 60, LMPTP block 54, STEP inh 49
CC[C@]1(C(=O)OC)[C@H]2C(=O)N(Cc3ccccc3)C(=O)[C@H]2[C@H]2CN=C(SCc3ccc(C)cc3)N21	none
COc1ccccc1-c1cc(C(=O)Nc2cccnc2Cl)no1	SUMO1 PPI mod 47
O=C(O)c1c[nH]c2ccc([N+](=O)[O-])cc2c1=O	none
CC(=O)C1CCC2C3CC=C4CC(SC(=N)N)CCC4(C)C3CCC12C (centres undefined)	LMPTP block 62.7
